Bioassay records (PubChem)
NOD2 RIPK2 PPI – blocks binding of human NOD2 to RIPK2; O43353; CHO BLA complementation NOD2-RIPK2, CCF4 ratio; inhibition, % at 4.98 µM; actives 0.38% (n = 360,000); AID 624267; in the data active means inhibition above about 21%;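 further: 0% = vehicle only and 100% = reference blocker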
TLR4-MyD88 BLA – blocks binding of human TLR4 to MyD88 | AID 861 | inhibition, % at 8.4 µM | HeLa CL3-4 TLR4/MyD88 BLA complementation, FRET ratio | actives 0.18% (n = 200,000); in the data active means inhibition above about 25%;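 further: 0% = vehicle and 100% = reference inhibitor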
TLR9-MyD88 block – inhibitors of human TLR9-MyD88 binding. inhibition, % at 4.98 µM. actives 0.21% (n = 340,000). CHO BLA complementation TLR9-MyD88, CCF4 FRET ratio. Q9NR96+Q99836;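 active means inhibition above the mean over all tested compounds plus 3 SD, cut at about 21% in these data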;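 further: 0% = DMSO only wells and 100% = clavulanate BLA inhibitor control wells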
SKN-1 block – blocks SKN-1 activity in C. elegans | inhibition, % at 21.8 µM | C. elegans VP596 Pgst-4::GFP/RFP ratio, acrylamide-induced, 24 h | actives 0.49% (n = 360,000);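 active means interference check ratio from 0.5 to 1.5 plus GFP to RFP signal ratio inhibition reaching or exceeding a fixed threshold, cut at about 30% in these data, passing the limit was not always enough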
MT1-MMP act inh – inhibitors of human MT1-MMP activation. P50281. HT1080 RFP-PRO-GFP cells, GFP/RFP ratio fluorescence, overnight; percent of plate control window, DMSO zero. GFP/RFP ratio change, % at 20 µM. actives 0.061% (n = 360,000). AID 651647;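 active means GFP/RFP ratio change of at least 30% with cell ATP level not reduced by more than half and red fluorescence within 50% of control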
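Assay system: HT1080 RFP-PRO-GFP cells. Benchmarks: DMSO vehicle wells and RFP-L50D-GFP reporter cell wells. Times: overnight cell settling, then overnight compound exposure, 37 °C, 5% CO2. Compound: 20 µM single dose, 1% DMSO. Read-out basis: GFP/RFP fluorescence ratio.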
TLR4-MyD88 conf – TLR4-MyD88 interaction inhibition confirmed; shares compounds with TLR4-MyD88 BLA; HeLa CL3-4 BLA complementation, CCF4 FRET ratio; inhibition, % at 8.4 µM; actives 50% (n = 350);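 active means mean inhibition across three repeat runs above about 25% carried over from the earlier screen, limit read from the data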;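 further: plate controls were DMSO only for no effect and clavulanic acid blocking BLA at full dose for full effect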
BLA inhibitor ct – beta-lactamase inhibition flagged in TLR4-MyD88 counter-screen; shares compounds with TLR4-MyD88 BLA; HeLa BLA reporter, CCF4 FRET ratio; inhibition, % at 8.4 µM; actives 63% (n = 350);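 active means mean inhibition over three repeats above about 26% taken from the earlier screen, limit read from the data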;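 further: HeLa cells stably expressing beta-lactamase reporter as counterscreen for TLR4-MyD88 inhibitors; 0% = DMSO and 100% = clavulanic acid full inhibition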
TLR9-MyD88 cf – confirmation of human TLR9-MyD88 binding inhibitors | actives 51% (n = 680) | CHO TLR9/MyD88 BLA complementation, CCF4 FRET ratio | inhibition, % at 4.98 µM | shares compounds with TLR9-MyD88 block;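 active means mean inhibition across three repeats above about 21% taken from the earlier screen, limit read from the data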;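 further: blue over green emission ratio reports constitutive TLR9 MyD88 association via BLA complementation; 0% = DMSO vehicle wells and 100% = clavulanate BLA inhibitor wells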
BLA nonselective – counter-screen for TLR9-MyD88 inhibitors: non-selective beta-lactamase inhibitors; actives 7% (n = 680); inhibition, % at 4.98 µM; shares compounds with TLR9-MyD88 block; CHO-BLA cells, CCF4 FRET ratio, BLA reporter;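 active means mean inhibition above a 50% cutoff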;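 further: counterscreen of TLR9-MyD88 hits on CMV-driven BLA in CHO-K1 cells; 0% = DMSO alone and 100% = clavulanate blocking BLA; higher means less blue over green ratio so more BLA blockade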
TLR9 CHO tox – counter-screen for TLR9-MyD88 inhibitors: cytotoxicity in CHO cells; inhibition, % at 4.98 µM; actives 39% (n = 680); AID 588336; luminescence; shares compounds with TLR9-MyD88 block; in the data active means inhibition above about 11%
Starred values were filed as active, the others as inactive; nt = no result given. An excerpt weighted towards active compounds, which were near 0.99% of everything screened.

SMILES	NOD2 RIPK2 PPI	TLR4-MyD88 BLA	TLR9-MyD88 block	SKN-1 block	MT1-MMP act inh	TLR4-MyD88 conf	BLA inhibitor ct	TLR9-MyD88 cf	BLA nonselective	TLR9 CHO tox
COc1cccc(/C=C2\C(=O)N(c3cccc(C)c3)C(=O)c3ccccc32)c1	-12	29*	24*	0	0	41*	38*	46*	47	4
CCCSc1nnc(NC(=O)c2sc3nc(-c4cccs4)ccc3c2N)s1	-3	30*	21*	29	-69	7	31*	23*	22	0
Clc1ccc(CNCCCSc2ncccn2)cc1	1	nt	-9	3	-5	nt	nt	nt	nt	nt
O=C1c2cccc3c([N+](=O)[O-])ccc(c23)C(=O)N1c1ccc(Cl)cn1	85*	86*	73*	-11	-464	87*	111*	68*	86*	94*
O=C(C1=NN(c2ccccc2)C2C(=O)N(c3cccc(Cl)c3)C(=O)C12)c1ccccc1 (stereo not drawn)	35*	46*	28*	8	-112	27*	45*	25*	28	3
Cc1ccc(-n2c(Cl)c(Cl)nc(Cl)c2=O)cc1	84*	27*	48*	-5	1	19	22	49*	40	99*
CS(=O)(=O)c1nc(-c2ccccc2)cc(C(F)(F)F)n1	60*	31*	36*	0	-9	20	-17	35*	16	96*
O=C(C1CCN(S(=O)(=O)c2ccc(Cl)cc2)CC1)N1CCCCCCC1	-6	nt	0	-11	2	nt	nt	nt	nt	nt
O=C(COC(=O)c1ccccc1Br)Nc1cc(S(=O)(=O)N2CCOCC2)ccc1N1CCCC1	0	-11	3	-1	-1	nt	nt	nt	nt	nt
N#Cc1ccccc1	-19	nt	-1	11	2	nt	nt	nt	nt	nt
N#Cc1sc2nc(-c3ccccc3)cc(-c3ccco3)c2c1N	13	40*	22*	27	-1	26*	53*	28*	25	-1
CCc1cc2c(=O)c(-c3nc4ccccc4n3C)c(COCC(=O)O)oc2cc1OC(=O)C(C)(C)C	1	43*	49*	1	7	-6	13	2	0	3
Cn1cccc1/C=C1\CCC/C(=C\c2cccn2C)C1=O	-5	35*	23*	13	-238	20	45*	26*	23	-3
O=C(NCc1ccc(F)cc1)c1nc(-c2cccs2)no1	4	-8	-4	2	9	nt	nt	nt	nt	nt
CCCCCNC(=O)C(C#N)c1nc2ccccc2nc1N1CCCC1 (stereo not drawn)	-6	-12	2	-1	-15	nt	nt	nt	nt	nt
COc1ccc(-n2nc3c(N4CCC(C(=O)NCc5cccc(C)c5)CC4)nnc(C)c3c2C)cc1	13	nt	6	19	-1	nt	nt	nt	nt	nt
O=C(COC(=O)CNC(=O)c1sc2ccccc2c1Cl)Nc1cc(Cl)cc(Cl)c1	-6	-1	4	8	1	nt	nt	nt	nt	nt
